T cruzi repl: inhibitors of intracellular T. cruzi growth, primary screen, luminescence, NIH3T3 host cells; T. cruzi beta-gal in NIH3T3, 90 h; inhibition, % (no concentration beside the values); actives 1.4% (n = 300,000);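 active means mean inhibition across valid replicates above about 55%, limit read from the data; inconclusive means mean below that limit but half or more replicates reach it; inactive means mean below it, under half of replicates reach it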;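 further: signal also drops with host cell toxicity which is not excluded here; 0% = plate median of DMSO wells and 100% = zero luminescence signal; higher percent means less beta-gal luminescence so fewer parasites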
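System: NIH/3T3 fibroblasts plus reporter T. cruzi. Medium: DMEM plus 2% FBS. Probe or stimulus: 5000 reporter trypomastigotes per well. Compound: single 50 nL compound addition per well in DMSO. Incubation: co-culture of at least 90 h after 3 h attachment. Detection: GalScreen β-gal luminescence, detergent lysis, 60 min. Evaluation: parasite load inhibition, %.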
Fh CTSL1 inh: Fasciola hepatica cathepsin L1 inhibitors, primary screen, counter-screen for PFM18AAP inhibitor project, biochemical, QFRET, fluorogenic peptide substrate | recombinant F. hepatica cathepsin L1, Z-Leu-Arg-MCA fluorescence | inhibition, % at 5.96 µM | actives 0.49% (n = 300,000) | AID 1906, 2009;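 active means inhibition above the mean of all tested compounds plus 3 SD, set per screening campaign, cut at about 17% in these data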;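 further: 0% = plate median of test compound wells and 100% = 1 µM Z-Phe-Ala-diazomethylketone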
Cardio protect: cardioprotection against H2O2-induced cell death, primary screen, uHTS, H9c2 cells, ATPLite luminescence. H9c2 cardiomyocytes, H2O2 injury protection, 2 h. protection from H2O2 cell death, % at 20 µM. actives 0.63% (n = 360,000);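 active means compounds giving at least 50% protection of heart cells from peroxide-induced death in the single-dose screen, raw or plate-pattern-corrected value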;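 further: 0% = DMSO wells with peroxide and 100% = DMSO wells without peroxide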
p-CIP stab down: p/CIP-EGFP fusion destabilizers, primary screen, fluorescence, F442A cells. AID 1984, 2009. Q05BA5. actives 0.01% (n = 290,000). 16 h. decrease of EGFP signal, % at 10 µM;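 active means EGFP signal decrease of at least 30% at 10 µM or well 3 SD below plate mean, unless failing retest; inactive means the rest, including hits failing retest or dose response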
JMJD2C inh: inhibitors of GASC-1 histone demethylase, primary screen, biochemical, fluorescence, DELFIA europium | Lysine-specific demethylase 4C (Homo sapiens), Q9H3R0 | GST-JMJD2C(1-420) H3K9me3 demethylation | inhibition, % at 2.35 µM | actives 0.069% (n = 330,000) | AID 2099, 2009;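 active means more than half of a compound's replicate wells show inhibition beyond 50%, single wells judged on their own value; inconclusive means some, but no more than half, of replicates pass 50% inhibition; inactive means no replicate passes 50% inhibition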;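 further: signal counts dimethyl H3K9 product captured on neutravidin plate; 0% = median of DMSO wells and 100% = 0.3 times that DMSO median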
PP5 inh: PP5 phosphatase inhibitors, primary screen, biochemical, fluorescence; purified PP5c, OMFP substrate fluorescence; actives 0.18% (n = 320,000); inhibition, % at 6.7 µM; Serine/threonine-protein phosphatase 5 (Homo sapiens), P53041; AID 1987, 2009;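 active means inhibition above the campaign's mean inhibition across all tested compounds plus 3 SD, cut at about 9.5% in these data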;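 further: 0% = DMSO only and 100% = 100 µM cantharidin control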
Target sequence (P53041 whole entry, looked up): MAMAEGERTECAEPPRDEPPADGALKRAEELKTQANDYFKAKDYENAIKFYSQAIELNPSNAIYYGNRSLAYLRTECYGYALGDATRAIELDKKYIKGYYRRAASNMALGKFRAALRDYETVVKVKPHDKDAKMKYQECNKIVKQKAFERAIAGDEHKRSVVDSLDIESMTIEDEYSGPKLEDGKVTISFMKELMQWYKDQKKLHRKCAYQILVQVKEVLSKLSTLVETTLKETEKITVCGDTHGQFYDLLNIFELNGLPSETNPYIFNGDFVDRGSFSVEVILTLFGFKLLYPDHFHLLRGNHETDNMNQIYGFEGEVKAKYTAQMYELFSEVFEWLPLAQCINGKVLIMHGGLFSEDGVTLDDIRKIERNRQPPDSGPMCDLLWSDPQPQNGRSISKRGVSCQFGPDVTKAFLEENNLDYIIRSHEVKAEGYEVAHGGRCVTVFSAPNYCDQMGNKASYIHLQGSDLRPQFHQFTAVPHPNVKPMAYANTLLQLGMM
* = called active by the depositor; ? = inconclusive; . = no result shown. Shown are actives, neighbours in structure and some others; about 2.4% of the full set was active somewhere.

SMILES	T cruzi repl	Fh CTSL1 inh	Cardio protect	p-CIP stab down	JMJD2C inh	PP5 inh
CCCNC(=O)C1(C)CCCN(C(=O)C2(c3ccc(Cl)cc3)CCCC2)C1 (configuration not stated)	.	.	6.2	.	.	.
CC(NC(=O)COc1ccc(S(=O)(=O)N2CCOCC2)cc1)c1ccccc1 (configuration not stated)	.	.	0.6	.	0.3	1.5
CC1=NN(S(=O)(=O)c2ccc(Cl)cc2Cl)C(=O)c2ccccc2O1	-8.0	56.0*	12.7	-2.5	0.0	-2.0
O=S1(=O)C[C@H](N2CCC[C@@H]2CO)[C@@H](COCc2ccccc2)N1	.	.	-0.5	.	.	.
N#Cc1c(NCCN)nc(-c2ccco2)c2c1CCCC2	8.0	11.4	14.2	-4.4	21.6	-0.5
Cn1nc(-c2ccccn2)nc2c(=O)n(C)c(=O)nc1-2	58.6*	113.7*	-16.0	31.0	53.9*	16.5*
Cc1c(C(=O)N2CCCC2)c(S(=O)(=O)N2CCN(c3ccccc3F)CC2)c(C)n1C	-3.2	-0.5	4.5	10.8	-1.4	1.8
Cc1ccccc1P(=O)(c1ccccc1)c1ccccc1C	.	.	1.6	.	.	.
CN(C)CCNc1ncnc2c1ncn2[C@H]1CN(CCc2ccccc2)C[C@@H](CO)O1	.	.	-5.3	.	.	.
CCOC(=O)c1c(NC(=O)Cn2cnc([N+](=O)[O-])n2)sc2c1CCC(C)C2 (configuration not stated)	57.1*	5.2	-3.6	0.7	9.1	0.5
NC(=O)[C@@H]1CC2(CC(c3cccc(NC(=O)CC(c4ccccc4)c4ccccc4)c3)=NO2)CN1C(=O)c1ccc(Cl)cc1 (some centres not stated)	57.5*	-1.2	2.5	-1.3	16.5	3.1
COc1ccc(N2CC(C(=O)N3CCN(Cc4ccc5c(c4)OCO5)CC3)CC2=O)cc1 (configuration not stated)	7.2	-1.6	2.4	-26.7	-5.8	0.0
CCOC(=O)N1CCN(C(=O)CSC2=NS(=O)(=O)c3ccccc3N2)CC1	-3.7	5.1	-3.1	.	3.9	-1.8
C/C(=N\Nc1cccc2cccnc12)c1ccccn1	76.9*	3.2	-26.7	3.7	0.7	-0.2
Cc1cc(C2(c3ccc(O)c(C)c3)OC(=O)c3ccccc32)ccc1O	-15.0	-2.0	-2.8	1.2	8.1	3.8
CCc1ccc(NC(=O)COc2ccc(/C=C(/C#N)c3nc4ccccc4[nH]3)cc2OC)cc1	5.3	2.2	16.0	5.2	10.6	2.0
COc1cc(C(=O)Oc2ccccc2/C=N/NC(=O)c2ccc(Cl)cc2)cc(OC)c1OC	66.7*	-1.1	33.0	-6.3	-16.9	2.9
c1cnc(N2CCN(Cc3c[nH]c4ccccc34)CC2)nc1	49.9	0.9	-19.6	-9.0	0.4	-1.4
Cc1cc(NC(=O)c2cccc([N+](=O)[O-])c2)no1	-1.6	-2.2	-0.1	5.3	4.0	-0.6
Nc1nc2n(n1)C(c1cccs1)CC(c1ccc(Br)cc1)N2 (configuration not stated)	74.2*	-1.5	23.6	-6.9	-3.3	-0.5
Cc1ccnc(NC(=O)Cc2ccc([N+](=O)[O-])cc2)c1	12.5	-1.3	4.4	-10.0	52.1	2.5
COc1cc(/C=N/NC(=O)c2nc3ccccn3c2C)cc(OC)c1O	80.9*	3.5	3.6	4.3	-15.7	-0.7
CCOC(=O)c1cc(-c2ccc(/C=N\n3cnnc3)o2)ccc1Cl	-20.3	0.6	66.7*	2.7	-5.0	0.6
COc1ccc(NC(=O)CSCC(=O)N(C)CC(=O)Nc2ccc(Cl)c(C(F)(F)F)c2)cc1	10.3	1.7	-5.1	.	24.5	0.9
Cc1ccc(-c2n[nH]c(=O)c3ccccc23)cc1S(=O)(=O)NC(C)(C)C	2.6	-0.1	64.1*	30.0	-12.2	2.9
SMILES	T cruzi repl	Fh CTSL1 inh	Cardio protect	p-CIP stab down	JMJD2C inh	PP5 inh
COc1ccccc1N1CCN(Cc2c[nH]c3ccccc23)CC1	57.6*	-0.5	-3.3	-4.5	10.8	0.1
CCN(CC)c1ccc(C2C(C(=O)OC(C)C)C(=O)CC(C)(O)C2C(=O)OC(C)C)cc1 (configuration not stated)	-4.5	6.0	74.9*	-5.7	16.1	0.9
CCC(=O)c1ccccc1OCCN1CCN(Cc2ccccc2)CC1	21.9	2.8	-1.9	2.7	4.5	0.6
Cc1ccc2c(c1)S/C(=C/c1ccc[n+](CCO)c1)N2C	61.2*	1.1	-4.5	-31.0	-11.7	-0.4
c1cnc2ccc3ncccc3c2c1	7.7	-4.0	7.0	-13.7	4.3	-4.3
CCOc1cc(CNCCCN2CCOCC2)cc(Cl)c1OCC(=O)NC(C)(C)C	51.2	5.5	7.4	-18.1	-5.0	-0.8
CCN(CC(=O)NCC1CCCO1)S(=O)(=O)c1ccc(Cl)cc1 (configuration not stated)	-3.8	-4.8	5.9	-7.7	50.4*	0.3
Cc1cc(C(C)(C)C)ccc1OCCOCCN1CCCC1	54.7*	-0.4	-0.2	-7.5	0.9	-2.9
COc1ccc(-c2cnnn2-c2ccc([N+](=O)[O-])cc2)cc1	5.3	-1.3	-5.8	2.9	9.3	3.8
CC(C)CCNc1nc(-c2ccco2)c2c(c1C#N)CCCC2	19.2	18.5*	-15.0	5.3	-11.2	2.3
COc1ccc([C@@H]2[C@@H]3C(=O)N(C(C)(C)C)C(=O)[C@@H]3[C@]3(C)C(=O)N(c4ccc(C(F)(F)F)cc4)C(=O)N23)cc1	0.9	5.4	-3.6	-0.7	4.1	2.5
O=C(Nc1ccc(Cl)c([N+](=O)[O-])c1)c1ccc(NCCCN2CCOCC2)c([N+](=O)[O-])c1	55.2*	2.4	-10.8	0.0	-9.4	0.3
O=C(CN1C(=O)NC2(CCCc3ccccc32)C1=O)NC1CCCCC1 (configuration not stated)	3.6	-1.9	0.2	.	-25.5	-0.8
CC(C)C[C@H]1CNC(=O)C(=O)N1C[C@H]1CCCN1C[C@H](CC(C)C)N1C[C@H](Cc2ccccc2)N(CCc2ccccc2)C(=O)C1=O	.	.	1.6	.	.	.
Oc1c(Br)cc(Br)cc1CNc1cccc2cccnc12	10.2	28.9*	-17.1	-2.9	4.8	3.1
O=C(NCc1ccccn1)c1cn(Cc2ccccc2)nn1	-6.8	0.1	-7.0	2.2	64.1*	-1.9
O=C(Nc1ccc(N2CCCCC2)c(Cl)c1)c1ccc(N2CCOCC2)c([N+](=O)[O-])c1	61.6*	1.0	-16.2	-2.4	2.8	2.3
Cc1cccc2sc(NNC(=O)c3ccc(S(=O)(=O)N4CCCC(C)C4)cc3)nc12 (configuration not stated)	34.4	4.0	39.7	5.7	0.3	4.8
COc1cc(C(=O)Nc2ccccc2C(=O)Nc2ccccn2)cc(OC)c1OC	5.5	-3.3	60.2*	7.4	-23.3	2.1
COC(=O)c1ccc(-c2noc(CN(C)CC3CCCCO3)n2)cc1 (configuration not stated)	-0.7	-4.7	11.6	7.5	-4.7	0.5
COC(=O)c1ccc(-c2noc(CN(Cc3ccncc3)CC3CCCO3)n2)cc1 (configuration not stated)	57.1*	-0.4	0.7	-9.8	-5.2	-2.7
OC1(c2cccc(F)c2)CCN(Cc2ccncc2)CC1	-20.8	7.5	1.5	1.8	68.7*	-0.4

From PubChem
